The values that follow come from ChEMBL document CHEMBL4354825, “Design and Synthesis of Basic Selective Estrogen Receptor Degraders for Endocrine Therapy Resistant Breast Cancer” (J Med Chem, 2019).

The source made the active and inactive calls. The rule behind the calls is not given here.

The nature of series [1]: Antiproliferative activity against human MCF7:WS8 cells assessed as reduction in cell viability incubated for 5 days by Hoechst 33258 dye based assay. In kind it is functional. The conditions noted are these: MCF7:WS8, 120 h. The procedure, abridged:
(§1)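 Cells were seeded at 5000 per well; MCF7:WS8 had been estrogen-stripped for 2 days first. Compounds were serially diluted in DMSO, with 0.01% DMSO as vehicle. The medium was removed on day 5 (MCF7:WS8) or day 7 (MCF7:5C), and cells were lysed by freezing at −80 °C overnight. DNA was measured by Hoechst 33258 fluorescence. Maximum efficacy was normalized to vehicle (0%) and no cells (100%); at least three biological replicates.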

For series [2], the species on record is Homo sapiens. Kind of series: (§2) Antiproliferative activity against human MCF7:5C cells assessed as reduction in cell viability incubated for 7 days by Hoechst 33258 dye based assay relative to control. The format is functional. The procedure, abridged: as §1
The nature of series [3]: Antiproliferative activity against human MCF7:WS8 cells assessed as reduction in cell viability incubated for 5 days by Hoechst 33258 dye based assay relative to control. The following applies: MCF7:WS8, 120 h. The format is functional. The procedure, abridged: as §1
Series [4] concerns Mus musculus. Kind of series: In vivo degradation of ERalpha in C57BL/6 mouse at 50 mg/kg, po administered for 3 days and measured on day 3 by Western blot analysis. The format is functional, organism-based. In outline: (§3)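 Female C57BL/6J mice aged 9–12 weeks were dosed at 50 mg/kg p.o. in PEG 400/10% HPCD (1:9 v/v). Regimens were a single dose with sacrifice at 5 h, or 3 daily doses with sacrifice 5 h (n = 5) or 7 h (n = 6) after the last dose. Ovaries and uterus were homogenized, 20 μg protein was run by SDS-PAGE, and the blot was probed for ERα and normalized to β-actin.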
(A western blot detects proteins with antibodies after separation by electrophoresis.)

For series [5], the target named is T1, Estrogen receptor (Homo sapiens) (UniProt P03372).
T1 sequence (whole entry): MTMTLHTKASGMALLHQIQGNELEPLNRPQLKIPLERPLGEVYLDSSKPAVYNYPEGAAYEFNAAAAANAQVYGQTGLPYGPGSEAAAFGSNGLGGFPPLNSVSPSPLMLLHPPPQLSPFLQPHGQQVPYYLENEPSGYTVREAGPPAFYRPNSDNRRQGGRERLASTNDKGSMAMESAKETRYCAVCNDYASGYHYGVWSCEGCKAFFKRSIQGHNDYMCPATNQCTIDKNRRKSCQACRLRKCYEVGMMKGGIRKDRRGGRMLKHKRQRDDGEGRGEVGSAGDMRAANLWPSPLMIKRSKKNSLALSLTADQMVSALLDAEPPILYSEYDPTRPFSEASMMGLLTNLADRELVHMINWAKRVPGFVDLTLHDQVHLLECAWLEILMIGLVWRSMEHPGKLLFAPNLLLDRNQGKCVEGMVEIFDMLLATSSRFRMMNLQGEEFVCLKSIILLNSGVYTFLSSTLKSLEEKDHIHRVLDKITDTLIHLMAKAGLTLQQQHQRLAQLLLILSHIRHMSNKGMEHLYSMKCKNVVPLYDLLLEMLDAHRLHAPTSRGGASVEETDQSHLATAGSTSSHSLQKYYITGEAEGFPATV
Kind of series: Induction of degradation of ERalpha in human MCF7:WS8 cells at 100 nM in presence of MG-132 incubated for 24 hrs by Western blot analysis. The format is cell-based.

For series [6], the system named is Mus musculus. Briefly: In vivo degradation of ERalpha in C57BL/6 mouse at 50 mg/kg, po measured after 7 hrs by Western blot analysis. The format is functional, organism-based. The procedure, abridged:
as §3

Series [7] is described as follows: Drug concentration in C57BL/6 mouse brain at 100 mg/kg, po measured after 0.5 hrs by LC/MS-MS analysis. In kind it is ADME, organism-based. The following applies: read-out: Drug uptake. The procedure, abridged:
(§4)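 PK screen in female C57BL/6 mice (N = 3 per time point). Dosed by gavage at 100 mg/kg in HPβD/PEG-400. Plasma and brain were taken from perfused mice at 30 and 120 min. Quantified by LC-MS/MS in MRM mode, with standard curves in each matrix and a common internal standard. Values are mean and s.d.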

Series [8] deals with T2, Estrogen receptor (Homo sapiens, UniProt P03372).
T2 sequence (P03372 whole entry): T1 sequence (whole entry)
Kind of series: Inhibition of ERalpha in human MCF7:WS8 cells assessed as increase in degradation of ERalpha incubated for 24 hrs by In-Cell Western assay. The format is cell-based. In outline: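 MCF7:WS8 cells were estrogen-stripped for 2 days and plated at 2.5 × 10^4 per well. ERα was detected by in-cell western (H10 antibody), with signal normalized to CellTag 700.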

Series [9] deals with T2, Estrogen receptor. Briefly: Antagonist activity at ERalpha in human MCF7:WS8 cells incubated for 18 hrs by dual luciferase reporter gene assay relative to control. The format is cell-based. The procedure, abridged:
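MCF7:WS8 cells were estrogen-deprived for 3 days (phenol red-free RPMI, stripped FBS), then plated and grown 24 h. They were co-transfected for 6 h with a 3×vitellogenin ERE-firefly luciferase plasmid and a pRL-TK Renilla plasmid. Compounds were given in competition with 1 nM E2 for 18 h, then dual luciferase was read.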

Another series can be described thus: cells. The following applies: Homo sapiens, MCF7:5C, 168 h, read-out: pIC50 (converted).
The nature of series [10]: Drug concentration in C57BL/6 mouse brain at 100 mg/kg, po measured after 2 hrs by LC/MS-MS analysis. In kind it is ADME, organism-based. The conditions noted are these: read-out: Drug uptake. In outline: as §4
The nature of series [11]: Plasma concentration in C57BL/6 mouse at 100 mg/kg, po measured after 0.5 hrs by LC/MS-MS analysis. The format is ADME, organism-based. In outline:
as §4

Series [12] deals with T1, Estrogen receptor (Homo sapiens). Briefly: Inhibition of ERalpha in human MCF7:WS8 cells assessed as increase in degradation of ERalpha incubated for 24 hrs by In-Cell Western assay relative to control. The format is cell-based. The procedure, abridged: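 MCF7:WS8 cells were estrogen-stripped for 2 days and plated at 2.5 × 10^4 per well. After 48 h they were treated for 24 h. ERα was detected by in-cell western (H10 antibody), with signal normalized to CellTag 700.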

The nature of series [13]: as §2. The format is functional. The conditions noted are these: 168 h. In outline:
as §1

A short description of series [14]: Plasma concentration in C57BL/6 mouse at 100 mg/kg, po measured after 2 hrs by LC/MS-MS analysis. In kind it is ADME, organism-based. The procedure, abridged: as §4
In series [15] the test system is T47D. Kind of series: Cytotoxicity against human T47D 3D spheroid cells assessed as reduction in tumor cell viability at 10 nM incubated for 14 days by celltiter-glo 3D cell viability assay.
Series [16] can be described thus: Plasma concentration in C57BL/6 mouse at 5 mg, sc measured after 2 hrs by LC/MS-MS analysis. The format is ADME, organism-based. The procedure, abridged:
(§5)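 PK screen in female C57BL/6 mice (N = 3 per time point) given 5 mg s.c. single dose; mice perfused, plasma and brain collected postmortem at 0.5 and 2 h; analyte quantified by LC-MS/MS in MRM mode against standard curves prepared in the matching matrix with a common internal standard; mean and s.d. reported.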

A short description of series [17]: Plasma concentration in C57BL/6 mouse at 5 mg, sc measured after 0.5 hrs by LC/MS-MS analysis. In kind it is ADME, organism-based. The procedure, abridged:
as §5

In series [18] the test system is T47D. Kind of series: Cytotoxicity against human T47D 3D spheroid cells harboring D538G mutant assessed as reduction in tumor cell viability at 10 nM incubated for 14 days by celltiter-glo 3D cell viability assay. (Cellular ATP, detected with luciferase, serves as a proxy for viable cell number.)
For series [19], the species on record is Homo sapiens. Kind of series: Cytotoxicity against human MCF7:WS8 3D spheroid cells assessed as reduction in tumor spheroid size at 10 nM incubated for 14 days.
Series [20] relates to Rattus norvegicus. Briefly: Induction of uterotrophic activity in Sprague-Dawley rat assessed as increase in uterine weight at 2 mg/kg, sc administered for 3 days and measured after 24 hrs of last dosing by hematoxylin eosin staining based imaging analysis. The format is functional, organism-based. In outline: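 Female Sprague Dawley rats, 12 days old, were housed with foster dams (6 per dam) and acclimated for one week. From day 19 they received 3 daily doses of 2 mg/kg s.c. in peanut oil. Animals were killed 24 h after the last dose, and uteri were excised, trimmed of fat and mesentery, and weighed. Half of each uterus was fixed in 4% paraformaldehyde, paraffin embedded and stained with H&E.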

A short description of series [21]: Drug concentration in C57BL/6 mouse brain at 5 mg, sc measured after 0.5 hrs by LC/MS-MS analysis. The format is ADME, organism-based. The conditions noted are these: read-out: Drug uptake. In outline:
as §5

Series [22] is described as follows: Drug concentration in C57BL/6 mouse brain at 5 mg, sc measured after 2 hrs by LC/MS-MS analysis. The format is ADME, organism-based. The following applies: read-out: Drug uptake. In outline: as §5
In series [23] the test system is MCF7:TAM1. Kind of series: Cytotoxicity against human MCF7:TAM1 3D spheroid cells assessed as reduction in tumor cell viability at 10 nM incubated for 14 days by celltiter-glo 3D cell viability assay.
Series [24] has as its system MCF7:TAM1. Briefly: Antitumor activity against human MCF7:TAM1 cells xenografted in athymic nude mouse assessed as tumor regression at 5 mg, sc measured after 4 weeks. In kind it is functional, organism-based. In outline: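 Ovariectomized athymic female nude mice, 4–6 weeks old, carrying MCF7:TAM1 tumours established in the mammary fat pad, with E2 supplied from 1.0 cm silastic capsules implanted s.c. Dosing was 5 mg/week s.c. in sesame oil. Tumour cross-sectional area was measured weekly with calipers as (length/2)×(width/2)×π, and mean area was plotted against time in weeks.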
In general terms: A xenograft is tissue or cells of one species grown in another, often human tumour cells in immunodeficient mice.

The species entered for series [25] is Homo sapiens. Kind of series: Cytotoxicity against human MCF7:WS8 3D spheroid cells assessed as reduction in tumor cell viability at 10 nM incubated for 14 days by celltiter-glo 3D cell viability assay.
Series [26] deals with T47D. Kind of series: Cytotoxicity against human T47D 3D spheroid cells harboring Y537S mutant assessed as reduction in tumor cell viability at 10 nM incubated for 14 days by celltiter-glo 3D cell viability assay.
The test system of series [27] is Rattus norvegicus. Briefly: Induction of uterotrophic activity in Sprague-Dawley rat assessed as increase in uterine weight at 10 mg/kg, po administered for 3 days and measured after 24 hrs of last dosing by hematoxylin eosin staining based imaging analysis. In kind it is functional, organism-based. The procedure, abridged: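 Female Sprague-Dawley rats were dosed from day 19 of age once daily for 3 days: 10 mg/kg p.o. in 2% Tween 80/0.5% methylcellulose. EE2 (0.1 mg/kg p.o., peanut oil) was the positive control. Uteri were excised and weighed 24 h after the last dose; one half was fixed in 4% paraformaldehyde for H&E histology.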

Take `O=C(c1ccc(OCCN2CCCCC2)cc1)c1c(-c2ccc(O)cc2)sc2cc(O)ccc12` [RALOXIFENE]: the IC50 in series [1] was 2.4 nM. In addition, the Emax entry in the series filed under Homo sapiens [2] is “inactive”. Further, the Emax in series [3] was 69%.
In the case of `Cc1cc(Cl)cc(C)c1C(=O)c1sc2cc(O)ccc2c1Oc1ccc(/C=C/C(=O)O)cc1`, the outcome (in the series on Mus musculus [4]; in series [5]; with Mus musculus [6]) was Active.
In the case of `Cc1ccccc1C(=O)c1sc2cc(O)ccc2c1Oc1ccc(OCCN2CCCCC2)cc1`, the IC50 in series [1] is 0.407 nM. The Emax entry in the series listed under Homo sapiens [2] is “inactive”. Besides, the Emax in series [3] turned out to be 68%.
As for `Cc1cc(F)cc(C)c1C(=O)c1sc2cc(O)ccc2c1Oc1ccc(OCCN2CC[C@@H](CF)C2)cc1`, the results for the concentration at 0.5 h in [7] and in series [11] were 121 nM and 211 nM, respectively. Besides, the IC50 was 5.89 nM on Estrogen receptor [8], 12 nM against Estrogen receptor [9], 1.07 nM in the series “cells” and 0.631 nM in [1]. The concentration at 2 h is 276 nM in series [10] and 163 nM in series [14]. Further, in [12], the Efficacy turned out to be 84%. Further, the Emax in [13] is 34%; in series [3], 66%.
In the case of `C[C@]12CC[C@@H]3c4ccc(O)cc4C[C@@H](CCCCCCCCC[S+]([O-])CCCC(F)(F)C(F)(F)F)[C@H]3[C@@H]1CC[C@@H]2O` (stereo not given in full) [FULVESTRANT], the result in the series on T47D [15], with T47D [18], in the series filed under Homo sapiens [19], in the series with MCF7:TAM1 [23], in the series on MCF7:TAM1 [24] and in the series filed under Homo sapiens [25] was Active. Also, the outcome in the series with T47D [26] was Active. For the same compound, the concentration at 2 h is 301 nM in series [16] and 47.4 nM in series [22]. For the same compound, the concentration at 0.5 h in series [17] was 31.2 nM; in series [21], 0.7 nM. For the same compound, the outcome in the series with Rattus norvegicus [20] was inactive. Besides, in series [1], the IC50 was 0.603 nM. The figures for the Emax in series [13] and in [3] were 48% and 66%, respectively.
Take `Cc1cc(F)cc(C)c1C(=O)c1sc2cc(O)ccc2c1Oc1ccc(OCCN2CC(CF)C2)cc1`: the concentration at 0.5 h in series [7] was 750 nM; in [11], 786 nM. The IC50 on Estrogen receptor [8] was 1.41 nM; at Estrogen receptor [9], 3.5 nM; in the series “cells”, 2.14 nM; in series [1], 0.468 nM. Also, the outcome in the series filed under Homo sapiens [19], in the series with MCF7:TAM1 [23] and in the series filed under Homo sapiens [25] was Active. The concentration at 2 h in [10] was determined as 588 nM; in series [14], 659 nM. In series [12], the Efficacy was found to be 85%. Besides, the Emax came to 47% in series [13] and 73% in [3].
Turning to `Cc1c(-c2ccc(O)cc2)n(Cc2ccc(OCCN3CCCCCC3)cc2)c2ccc(O)cc12`, the result in the series with Rattus norvegicus [27] was inactive.
